# Laboratory results reported in ChEMBL document CHEMBL1141653, “New bis(2-aminoimidazoline) and bisguanidine DNA minor groove binders with potent in vivo antitrypanosomal and antiplasmodial activity” (J Med Chem, 2008).
# Legend:
# L6 = experiment: Cytotoxicity against rat L6 cells; assay type: cell-based
# Plasmodium falciparum = experiment: Antiplasmodial activity against Plasmodium falciparum K1 in [3H]hypoxanthine incorporation assay; assay type: functional, organism-based; details: K1, 72 h
# In short: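 K1 erythrocytic stages in RPMI 1640 without hypoxanthine with AlbuMax, human A⁺ red cells at 2.5% hematocrit, 0.3% parasitemia. Compounds taken from 10 mg/mL DMSO stock, tested as serial doubling dilutions at 37 °C in 4% CO₂/3% O₂/93% N₂. After 48 h, ³H-hypoxanthine (0.5 µCi) added for 24 h more; incorporation by scintillation counting. IC₅₀ from sigmoidal curves.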
# [1] = test system: Trypanosoma brucei rhodesiense; experiment: Antitrypanosomal activity against Trypanosoma brucei rhodesiense STIB900; assay type: functional, organism-based
# In short: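 Bloodstream forms (10⁴ per well) in MEM with 15% heat-inactivated horse serum, 25 mM HEPES, 2-mercaptoethanol, hypoxanthine. 3-fold serial dilutions from 90 to 0.123 µg/mL, in duplicate. Incubation 72 h at 37 °C, 5% CO₂. Resazurin then added for 2–4 h more. Fluorescence read at ex 536 / em 588 nm.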
# Ferriprotoporphyrin IX [2] = experiment: Inhibition of ferriprotoporphyrin 9 biomineralization; assay type: functional
# In short: (§1)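 β-Hematin formation: hemin chloride (0.5 mg/mL in DMSO) with 0.5 M sodium acetate pH 4.4 and drug dilutions, 37 °C for 18–24 h. Pellet washed with DMSO, dissolved in 0.1 N NaOH, A405 read. Percent inhibition relative to solvent control. IC₅₀ derived, or percent inhibition at 1 mg/mL (highest concentration) given when no IC₅₀.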
# [3] = Selectivity index, ratio of IC50 for rat L6 cells to IC50 for Plasmodium falciparum K1; assay type: functional
# In short: (§2)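 Ratio of the IC₅₀ on L-6 rat skeletal myoblasts to the parasite IC₅₀. Cytotoxicity measured in RPMI 1640 with L-glutamine and 10% FBS, serial dilutions 90 to 0.123 µg/mL, duplicate. After 72 h, Alamar blue (resazurin) added for 2 h. Fluorescence read at ex 536 / em 588 nm.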
# [4] = Binding affinity for DNA assessed as thermal melting temperature
# In short: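 Thermal melting of poly(dA)·poly(dT): DNA at 40 µM base with compound at 12 µM (ratio 0.3) in MES 0.01 M / EDTA 0.001 M buffer, pH 6.25. A260 followed from 20 to 95 °C at 0.5 °C/min. Value is ΔTm.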
# [5] = Selectivity index, ratio of IC50 for rat L6 cells to IC50 for Trypanosoma brucei rhodesiense STIB900; assay type: functional; in short: as §2
# Ferriprotoporphyrin IX [6] = experiment: Inhibition of ferriprotoporphyrin 9 biomineralization at 1 mg/ml; assay type: functional; in short: as §1
SMILES,IC50 (L6),IC50 (Plasmodium falciparum),IC50 [1],IC50 (Ferriprotoporphyrin IX [2]),Ratio IC50 [3],ΔTm [4],Ratio IC50 [5],inhibition (Ferriprotoporphyrin IX [6])
CSc1ccc(NC(=N)N)cc1,240 µM,1.3 µM,5.9 µM,,,,,
O=C(Nc1ccccc1)Nc1ccc(NC2=NCCN2)cc1,> 219 µM,3.4 µM,45.4 µM,,,,,
CN(C)c1ccc(NC2=NCCN2)cc1,> 324 µM,> 18 µM,46.6 µM,,,,,
N=C(N)Nc1ccc2c(c1)OCO2,> 417 µM,> 23 µM,146 µM,,,,,
c1ccc(Cc2ccc(NC3=NCCN3)cc2)cc1,73 µM,1.7 µM,4.9 µM,,,,,
O=C(Nc1ccc(NC2=NCCN2)cc1)c1ccccc1,> 284 µM,> 15 µM,94.7 µM,,,,,
CC(C)(C)OC(=O)N1CCN(C(=O)OC(C)(C)C)C1=Nc1ccc(Nc2ccc(N=C3N(C(=O)OC(C)(C)C)CCN3C(=O)OC(C)(C)C)cc2)cc1,9.8 µM,0.059 µM,0.048 µM,171 µM,166,,,
c1ccc(NC2=NCCN2)cc1,> 455 µM,> 25 µM,182 µM,,,,,
Nc1nc(N)nc(Nc2ccc([As]3SCC(CO)S3)cc2)n1 (stereo unspecified) [MELARSOPROL],,5.5 µM,,,,,,
N=C(N)Nc1ccc(Cc2ccccc2)cc1,43.9 µM,3.8 µM,15.9 µM,,,,,
c1ccc(Nc2ccc(NC3=NCCN3)cc2)cc1,90.7 µM,0.549 µM,1.2 µM,,,,,
CSc1ccc(NC2=NCCN2)cc1,174 µM,1.7 µM,7.3 µM,,,,,
Cc1ccc(NC(=N)N)cc1C,190 µM,12.2 µM,39.9 µM,,,,,
N=C(N)Nc1ccc(S(=O)(=O)c2ccc(NC(=N)N)cc2)cc1,> 222 µM,0.444 µM,4.3 µM,,>500,12.8 °C,>51,
CC(C)(C)OC(=O)N1CCN(C(=O)OC(C)(C)C)C1=Nc1ccc(S(=O)(=O)c2ccc(N=C3N(C(=O)OC(C)(C)C)CCN3C(=O)OC(C)(C)C)cc2)cc1,56.4 µM,0.055 µM,2.6 µM,,1025,,,27%
c1cc2c(cc1NC1=NCCN1)Cc1cc(NC3=NCCN3)ccc1-2,83.4 µM,0.0115 µM,0.0049 µM,491 µM,7252,44.1 °C,17020,
c1ccc(Sc2ccc(NC3=NCCN3)cc2)cc1,28.5 µM,1.2 µM,1.9 µM,,,,,
N=C(N)Nc1ccc(Cc2ccc(NC(=N)N)cc2)cc1,2.8 µM,0.032 µM,0.161 µM,,88,15 °C,17,0%
CCOC(CNC(=N)Nc1ccc(Cc2ccc(NC(=N)NCC(OCC)OCC)cc2)cc1)OCC,> 175 µM,0.036 µM,0.316 µM,,>4861,5.3 °C,>553,
Nc1ccc(NC2=NCCN2)cc1,> 423 µM,15 µM,,,,,,

SMILES,IC50 (L6),IC50 (Plasmodium falciparum),IC50 [1],IC50 (Ferriprotoporphyrin IX [2]),Ratio IC50 [3],ΔTm [4],Ratio IC50 [5],inhibition (Ferriprotoporphyrin IX [6])
c1cc(N2CCCCC2)ccc1NC1=NCCN1,> 283 µM,12 µM,50.4 µM,,,,,
O=C(c1ccc(NC2=NCCN2)cc1)c1ccc(NC2=NCCN2)cc1,> 214 µM,0.129 µM,2.05 µM,117 µM,>1658,,,
N=C(N)Nc1ccc(Oc2ccc(NC(=N)N)cc2)cc1,1.64 µM,0.046 µM,0.196 µM,,36,22.1 °C,8,0%
N=C(N)Nc1ccc(C(=O)c2ccccc2)cc1,118 µM,> 18 µM,14.4 µM,,,,,
N=C(N)Nc1ccc(Sc2ccc(NC(=N)N)cc2)cc1,2.66 µM,0.035 µM,0.102 µM,,76,20.1 °C,26,0%
CC(C)(C)OC(=O)/N=C(/NC(=O)OC(C)(C)C)Nc1ccc(Nc2ccc(N/C(=N\C(=O)OC(C)(C)C)NC(=O)OC(C)(C)C)cc2)cc1,3.7 µM,0.077 µM,0.47 µM,,48,,,45%
c1cc2c(cc1NC1=NCCN1)OCO2,> 372 µM,> 20 µM,93.5 µM,,,,,
O=C(Nc1ccccc1)c1ccc(NC2=NCCN2)cc1,> 284 µM,> 15 µM,42.9 µM,,,,,
N=C(N)Nc1ccc2c(c1)CCC2,73.7 µM,0.95 µM,0.99 µM,,,,,
N=C(N)Nc1ccc2c(c1)OCCO2,> 391 µM,9 µM,150 µM,,,,,
N=C(N)Nc1ccc(NC(=O)Nc2ccccc2)cc1,> 234 µM,4.1 µM,32.9 µM,,,,,
N=C(N)Nc1ccc(N2CCCCC2)cc1,232 µM,7.9 µM,48.6 µM,,,,,
COc1ccc(NC(=N)N)cc1OC,> 388 µM,14.8 µM,237 µM,,,,,
Cc1ccc(NC2=NCCN2)cc1C,> 398 µM,17.1 µM,49.8 µM,,,,,
N=C(N)Nc1ccc(C(=O)c2ccc(NC(=N)N)cc2)cc1,2.7 µM,0.068 µM,0.206 µM,,40,27.6 °C,13,
CCc1ccc(NC(=N)N)cc1,310 µM,9 µM,45.7 µM,,,,,
CN(C)c1ccc(NC(=N)N)cc1,> 358 µM,> 19 µM,20.1 µM,,,,,
N=C(N)Nc1ccc(N)cc1,132 µM,> 26 µM,311 µM,,,,,
Cc1ccc(NC(=N)N)cc1,> 484 µM,> 27 µM,164 µM,,,,,
Cc1ccc(NC2=NCCN2)cc1,> 425 µM,> 23 µM,262 µM,,,,,

SMILES,IC50 (L6),IC50 (Plasmodium falciparum),IC50 [1],IC50 (Ferriprotoporphyrin IX [2]),Ratio IC50 [3],ΔTm [4],Ratio IC50 [5],inhibition (Ferriprotoporphyrin IX [6])
CCN(CC)c1ccc(NC2=NCCN2)cc1,> 444 µM,15 µM,40.1 µM,,,,,
c1cc2c(cc1NC1=NCCN1)CCC2,> 378 µM,5.3 µM,9.2 µM,,,,,
CCOC(CNC(=N)Nc1ccc(Nc2ccc(NC(=N)NCC(OCC)OCC)cc2)cc1)OCC,> 175 µM,0.113 µM,0.228 µM,162 µM,>1548,13.6 °C,>767,
N=C(N)Nc1ccc(NC(=S)Nc2ccccc2)cc1,> 225 µM,8.7 µM,1.3 µM,,,,,
c1ccc(Oc2ccc(NC3=NCCN3)cc2)cc1,167 µM,5.7 µM,5 µM,,,,,
S=C(Nc1ccccc1)Nc1ccc(NC2=NCCN2)cc1,91.1 µM,3.1 µM,2.6 µM,,,,,
O=S(=O)(c1ccc(NC2=NCCN2)cc1)c1ccc(NC2=NCCN2)cc1,> 196 µM,5.6 µM,32.4 µM,,>35,12.1 °C,>6,
O=C(c1ccccc1)c1ccc(NC2=NCCN2)cc1,226 µM,5.2 µM,9.4 µM,,,,,
CCN(CC)c1ccc(NC(=N)N)cc1,78.1 µM,5.7 µM,2.4 µM,,,,,
CC(=O)c1ccc(NC(=N)N)cc1,> 421 µM,> 23 µM,155 µM,,,,,
N=C(N)Nc1ccc(Nc2ccc(NC(=N)N)cc2)cc1,0.65 µM,0.018 µM,0.022 µM,,36,29.6 °C,30,0%
N=C(N)Nc1ccc(Oc2ccccc2)cc1,59.9 µM,7.9 µM,18.8 µM,,,,,
c1cc2c(cc1NC1=NCCN1)OCCO2,> 351 µM,> 19 µM,68.4 µM,,,,,
N=C(N)c1ccc(OCCCCCOc2ccc(C(=N)N)cc2)cc1,,,,,,32.3 °C,,
N=C(N)Nc1ccc(Nc2ccccc2)cc1,49.5 µM,1.6 µM,4.8 µM,,,,,
COc1ccc(NC2=NCCN2)cc1OC,> 349 µM,14.8 µM,84.2 µM,,,,,
N=C(N)Nc1ccc(NC(=O)c2ccccc2)cc1,> 309 µM,10.4 µM,122 µM,,,,,
N=C(N)Nc1ccc2c(c1)Cc1cc(NC(=N)N)ccc1-2,4.7 µM,0.0023 µM,0.024 µM,,2043,,196,
N=C(N)Nc1ccc(C(=O)Nc2ccccc2)cc1,> 309 µM,13.3 µM,87.4 µM,,,,,
CC(=O)c1ccc(NC2=NCCN2)cc1,> 375 µM,5.7 µM,54.6 µM,,,,,
